The values that follow come from publication PMC4300256 (Aquatic toxicology (Amsterdam, Netherlands), 2014).

The structures appear in SMILES notation. Like-named read-outs stand apart in the source and are kept apart here.

The target of assay [1] is T1, RyR1 (Fundulus heteroclitus, UniProt A0A3Q2R0L4). As to the kind of experiment: Ca^2+ induced [^3H]Ry binding. The class given is biochemical. The settings on record: NBH and SC killifish; 10 nM [^3H]Ry. The method, boiled down: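 Skeletal muscle microsomes (≥4 fish pooled per population), 100 µg ml−1, with 10 nM [3H]Ry in 250 KCl/15 NaCl/20 HEPES mM buffer (pH 7.1), 25°C, 16 h. Free Ca2+ 0.25–10,000 µM set with CaCl2/EGTA. Nonspecific binding: 1000-fold unlabeled ryanodine plus 200 µM EGTA. GF/B filtration, scintillation counting. Bell-shaped curve fit. 2–4 biological replicates, each run in triplicate or quadruplicate.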

Assay [2] addresses T1, RyR1. It counts as binding. The settings on record: two-site model, estimate ± SE.
Assay [3] deals with T1, RyR1. As to the kind of experiment: PCB 95 induced [^3H]Ry binding. The settings on record: for maximum response achieved, [^3H]Ry binding: 8 nM [^3H]Ry, 50 µM CaCl2; for EC50: read-out: half-maximal effect concentration (EC50). It counts as biochemical. The method, boiled down: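 Pooled skeletal muscle microsomes, 40 µg ml−1, were incubated with 8 nM [3H]Ry and 50 µM CaCl2 in RyR buffer (pH 7.1) at 25°C for 16 h. Test compound 0.01–20 µM in 0.5% DMSO; solvent control was 0.5% DMSO. After filtration and scintillation counting, specific binding was taken as a percent of the DMSO control and fitted by sigmoidal dose-response. 2–4 biological replicates, each in triplicate or quadruplicate.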

T1 sequence (A0A3Q2R0L4 1-4852): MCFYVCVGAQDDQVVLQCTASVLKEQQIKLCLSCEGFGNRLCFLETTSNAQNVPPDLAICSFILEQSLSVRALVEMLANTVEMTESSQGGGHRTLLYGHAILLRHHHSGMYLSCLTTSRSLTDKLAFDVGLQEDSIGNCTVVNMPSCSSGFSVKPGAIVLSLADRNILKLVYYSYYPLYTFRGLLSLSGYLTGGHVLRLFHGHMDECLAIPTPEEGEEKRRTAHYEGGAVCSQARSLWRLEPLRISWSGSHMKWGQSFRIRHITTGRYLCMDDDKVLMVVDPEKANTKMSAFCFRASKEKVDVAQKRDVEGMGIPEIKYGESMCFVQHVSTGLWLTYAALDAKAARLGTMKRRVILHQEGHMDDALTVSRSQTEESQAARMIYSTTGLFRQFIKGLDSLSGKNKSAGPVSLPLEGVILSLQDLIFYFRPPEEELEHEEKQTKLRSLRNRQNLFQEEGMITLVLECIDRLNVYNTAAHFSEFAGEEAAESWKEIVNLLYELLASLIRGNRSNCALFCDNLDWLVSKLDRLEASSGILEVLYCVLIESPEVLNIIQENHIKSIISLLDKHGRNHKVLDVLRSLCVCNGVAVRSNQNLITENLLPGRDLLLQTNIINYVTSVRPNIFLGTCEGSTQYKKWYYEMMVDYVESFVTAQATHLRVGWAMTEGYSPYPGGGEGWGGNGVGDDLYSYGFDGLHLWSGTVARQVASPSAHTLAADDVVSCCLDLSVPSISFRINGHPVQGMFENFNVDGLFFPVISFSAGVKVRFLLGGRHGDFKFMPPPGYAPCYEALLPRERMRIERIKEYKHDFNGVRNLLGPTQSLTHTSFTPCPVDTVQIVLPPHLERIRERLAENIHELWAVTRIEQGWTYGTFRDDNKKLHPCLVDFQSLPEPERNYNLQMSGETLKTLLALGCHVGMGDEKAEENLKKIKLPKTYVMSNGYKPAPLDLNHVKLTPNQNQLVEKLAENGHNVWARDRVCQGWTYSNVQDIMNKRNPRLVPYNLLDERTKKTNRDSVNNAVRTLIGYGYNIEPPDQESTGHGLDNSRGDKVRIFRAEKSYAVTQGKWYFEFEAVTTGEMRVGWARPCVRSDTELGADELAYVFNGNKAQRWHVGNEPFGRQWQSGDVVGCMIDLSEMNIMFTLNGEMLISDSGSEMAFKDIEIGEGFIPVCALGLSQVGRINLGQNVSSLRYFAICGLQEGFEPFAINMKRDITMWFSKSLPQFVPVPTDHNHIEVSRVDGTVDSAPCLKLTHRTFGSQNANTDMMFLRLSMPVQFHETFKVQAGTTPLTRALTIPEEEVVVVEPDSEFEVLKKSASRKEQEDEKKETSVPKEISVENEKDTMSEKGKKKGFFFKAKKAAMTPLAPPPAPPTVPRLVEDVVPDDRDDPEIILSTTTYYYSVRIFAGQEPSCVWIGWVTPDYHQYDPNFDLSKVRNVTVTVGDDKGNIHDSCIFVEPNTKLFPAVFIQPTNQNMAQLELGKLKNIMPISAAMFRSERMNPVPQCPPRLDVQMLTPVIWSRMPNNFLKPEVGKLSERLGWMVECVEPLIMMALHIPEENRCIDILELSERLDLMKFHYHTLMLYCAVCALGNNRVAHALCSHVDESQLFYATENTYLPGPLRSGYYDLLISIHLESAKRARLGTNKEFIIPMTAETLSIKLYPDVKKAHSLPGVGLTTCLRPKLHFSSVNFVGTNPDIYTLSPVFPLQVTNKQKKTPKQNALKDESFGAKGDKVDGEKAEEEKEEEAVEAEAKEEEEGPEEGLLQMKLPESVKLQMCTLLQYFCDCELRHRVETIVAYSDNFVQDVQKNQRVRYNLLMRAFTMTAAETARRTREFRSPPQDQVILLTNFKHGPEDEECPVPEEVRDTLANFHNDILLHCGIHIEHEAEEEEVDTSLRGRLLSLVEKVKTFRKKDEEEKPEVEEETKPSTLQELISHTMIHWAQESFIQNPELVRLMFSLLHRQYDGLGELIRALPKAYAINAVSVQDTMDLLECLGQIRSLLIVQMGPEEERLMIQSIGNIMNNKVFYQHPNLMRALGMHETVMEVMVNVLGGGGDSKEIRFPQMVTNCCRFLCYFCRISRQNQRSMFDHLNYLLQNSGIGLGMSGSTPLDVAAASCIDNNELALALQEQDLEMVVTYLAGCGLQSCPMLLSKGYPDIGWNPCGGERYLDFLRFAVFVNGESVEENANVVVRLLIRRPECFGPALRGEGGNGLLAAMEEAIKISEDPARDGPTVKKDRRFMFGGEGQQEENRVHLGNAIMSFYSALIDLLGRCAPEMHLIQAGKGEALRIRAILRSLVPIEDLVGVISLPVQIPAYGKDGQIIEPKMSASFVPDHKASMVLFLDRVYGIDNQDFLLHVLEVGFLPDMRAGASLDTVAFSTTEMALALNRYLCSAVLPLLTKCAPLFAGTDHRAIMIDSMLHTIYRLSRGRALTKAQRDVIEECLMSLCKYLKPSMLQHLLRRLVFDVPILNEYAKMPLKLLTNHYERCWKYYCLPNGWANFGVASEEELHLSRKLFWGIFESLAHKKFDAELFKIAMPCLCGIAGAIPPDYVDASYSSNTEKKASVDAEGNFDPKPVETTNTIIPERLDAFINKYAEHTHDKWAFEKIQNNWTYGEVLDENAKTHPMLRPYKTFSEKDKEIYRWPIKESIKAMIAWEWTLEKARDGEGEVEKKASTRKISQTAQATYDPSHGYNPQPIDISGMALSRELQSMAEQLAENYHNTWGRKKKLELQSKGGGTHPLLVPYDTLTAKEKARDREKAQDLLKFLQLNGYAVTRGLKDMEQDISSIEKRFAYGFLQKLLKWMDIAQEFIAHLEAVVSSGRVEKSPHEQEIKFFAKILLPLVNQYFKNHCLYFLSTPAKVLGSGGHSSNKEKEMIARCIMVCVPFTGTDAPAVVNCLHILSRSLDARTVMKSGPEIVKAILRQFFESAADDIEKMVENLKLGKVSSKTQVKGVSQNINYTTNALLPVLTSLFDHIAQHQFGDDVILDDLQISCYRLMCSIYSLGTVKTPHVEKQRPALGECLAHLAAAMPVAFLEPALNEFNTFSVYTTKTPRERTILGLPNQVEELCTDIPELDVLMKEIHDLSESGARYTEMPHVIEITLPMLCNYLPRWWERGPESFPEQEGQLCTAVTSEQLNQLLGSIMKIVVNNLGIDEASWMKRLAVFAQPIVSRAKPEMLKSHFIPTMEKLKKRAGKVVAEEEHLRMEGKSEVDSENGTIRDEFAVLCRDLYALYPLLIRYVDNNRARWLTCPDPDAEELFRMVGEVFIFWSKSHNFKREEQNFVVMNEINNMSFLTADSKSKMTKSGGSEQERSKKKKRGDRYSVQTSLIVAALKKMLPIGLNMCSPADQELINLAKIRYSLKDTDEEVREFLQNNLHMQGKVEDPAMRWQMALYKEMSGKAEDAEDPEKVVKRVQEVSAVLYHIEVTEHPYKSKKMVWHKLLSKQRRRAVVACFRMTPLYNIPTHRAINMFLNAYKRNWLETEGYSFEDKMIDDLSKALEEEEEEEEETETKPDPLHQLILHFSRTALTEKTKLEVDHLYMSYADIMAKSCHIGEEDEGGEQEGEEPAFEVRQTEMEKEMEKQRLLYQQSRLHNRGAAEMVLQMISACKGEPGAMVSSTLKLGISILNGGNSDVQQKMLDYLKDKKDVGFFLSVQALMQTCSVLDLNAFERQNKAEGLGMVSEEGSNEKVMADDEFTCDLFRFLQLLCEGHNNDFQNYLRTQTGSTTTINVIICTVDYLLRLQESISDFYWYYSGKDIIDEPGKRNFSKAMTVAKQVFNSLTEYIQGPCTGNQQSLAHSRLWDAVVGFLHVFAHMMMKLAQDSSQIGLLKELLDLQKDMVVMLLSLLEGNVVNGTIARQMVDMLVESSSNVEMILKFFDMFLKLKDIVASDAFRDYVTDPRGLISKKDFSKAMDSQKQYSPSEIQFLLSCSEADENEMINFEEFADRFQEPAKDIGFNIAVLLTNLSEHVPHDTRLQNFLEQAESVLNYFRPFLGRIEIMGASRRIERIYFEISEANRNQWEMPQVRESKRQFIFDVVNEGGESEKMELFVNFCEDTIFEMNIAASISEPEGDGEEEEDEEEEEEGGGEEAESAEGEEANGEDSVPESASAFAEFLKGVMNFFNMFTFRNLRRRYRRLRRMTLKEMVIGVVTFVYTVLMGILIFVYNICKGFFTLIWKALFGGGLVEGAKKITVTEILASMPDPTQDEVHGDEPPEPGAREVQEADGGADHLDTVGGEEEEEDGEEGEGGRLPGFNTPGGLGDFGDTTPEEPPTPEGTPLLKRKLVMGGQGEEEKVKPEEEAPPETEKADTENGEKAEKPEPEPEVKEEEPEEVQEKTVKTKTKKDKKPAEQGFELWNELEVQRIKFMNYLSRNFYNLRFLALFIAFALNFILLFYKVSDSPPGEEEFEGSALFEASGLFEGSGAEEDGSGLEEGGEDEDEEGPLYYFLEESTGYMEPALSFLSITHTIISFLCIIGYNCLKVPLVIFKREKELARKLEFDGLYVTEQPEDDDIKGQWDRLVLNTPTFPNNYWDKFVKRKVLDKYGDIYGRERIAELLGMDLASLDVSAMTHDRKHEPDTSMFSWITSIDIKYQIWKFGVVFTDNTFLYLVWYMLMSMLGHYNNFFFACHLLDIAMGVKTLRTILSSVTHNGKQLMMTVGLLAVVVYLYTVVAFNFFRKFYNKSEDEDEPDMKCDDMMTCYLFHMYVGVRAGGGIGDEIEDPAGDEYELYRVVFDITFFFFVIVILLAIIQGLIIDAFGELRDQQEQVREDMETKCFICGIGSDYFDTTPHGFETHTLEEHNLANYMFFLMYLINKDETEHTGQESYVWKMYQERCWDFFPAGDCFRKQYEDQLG

For `[Ca+2]` [Ca^2+], at RyR1 [1], the “Ca^2+ levels leading to receptor activation” value is given as “below 250 µM” and the “Ca^2+ levels leading to receptor inactivation” value is “above 500 µM”.
`CC(C)[C@@]1(O)[C@@H](OC(=O)c2ccc[nH]2)[C@@]2(O)[C@@]3(C)C[C@]4(O)O[C@@]5([C@H](O)[C@@H](C)CC[C@]35O)[C@@]2(O)[C@@]14C` [[^3H]Ry, ryanodine]: the “High Affinity Bmax” value at RyR1 [2] (NBH killifish skeletal muscle) is 1.63 ± 0.32 pmol/mg; on RyR1 [2] (SC killifish skeletal muscle), 1.47 ± 0.31 pmol/mg. The “Low Affinity Bmax” value is recorded as 6.69 ± 0.92 pmol/mg at RyR1 [2] (NBH killifish skeletal muscle) and 2.93 ± 1.07 pmol/mg at RyR1 [2] (SC killifish skeletal muscle, 95% CI 0.81 to 5.05).
As to `Clc1ccc(Cl)c(-c2c(Cl)ccc(Cl)c2Cl)c1` [PCB 95], the EC10 – broadly, the concentration needed for an effect of 10% – at RyR1 [3] (NBH killifish skeletal muscle) is listed as 9.23 nM; at RyR1 [3] (SC killifish skeletal muscle), 4.11 nM. For the same compound, the “maximum response achieved, [^3H]Ry binding” value on RyR1 [3] (NBH killifish skeletal muscle) is recorded as 301 % of the DMSO control; on RyR1 [3] (SC killifish skeletal muscle) it was 248 % of the DMSO control. Besides, the EC50 at RyR1 [3] (NBH killifish skeletal muscle, 95% CI 77.7–119.1) came to 96.2 nM; at RyR1 [3] (SC killifish skeletal muscle, 95% CI 36.6–84.6), 55.6 nM.
